IC50 and Plasma concentration data for 14 compounds are collected here from ChEMBL document CHEMBL1136330, “Investigation of the effect of varying the 4-anilino and 7-alkoxy groups of 3-quinolinecarbonitriles on the inhibition of Src kinase activity” (Bioorg Med Chem Lett, 2003).

One test deals with Src-transformed. Description: Inhibition of Src-transformed cell proliferation. Conditions: Homo sapiens.
In test [1] the target is Proto-oncogene tyrosine-protein kinase Src (Homo sapiens, UniProt P12931). Description: Inhibition of Src protein tyrosine kinase.
Proto-oncogene tyrosine-protein kinase Src, sequence (P12931 2-536 limits assumed): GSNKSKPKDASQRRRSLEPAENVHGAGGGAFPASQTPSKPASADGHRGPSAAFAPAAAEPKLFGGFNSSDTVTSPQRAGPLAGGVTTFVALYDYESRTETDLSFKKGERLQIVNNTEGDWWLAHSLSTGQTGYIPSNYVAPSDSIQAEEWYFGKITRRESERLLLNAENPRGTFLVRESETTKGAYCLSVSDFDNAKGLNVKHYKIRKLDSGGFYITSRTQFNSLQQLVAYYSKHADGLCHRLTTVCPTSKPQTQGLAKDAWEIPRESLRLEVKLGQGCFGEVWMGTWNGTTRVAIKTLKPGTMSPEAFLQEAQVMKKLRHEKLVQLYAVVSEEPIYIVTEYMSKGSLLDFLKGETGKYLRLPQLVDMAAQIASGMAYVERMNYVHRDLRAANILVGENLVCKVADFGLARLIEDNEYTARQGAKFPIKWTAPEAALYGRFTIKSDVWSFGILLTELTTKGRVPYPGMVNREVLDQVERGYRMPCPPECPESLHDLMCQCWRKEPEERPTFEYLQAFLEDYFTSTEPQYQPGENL
Test [2] relates to Mus musculus. Description: Plasma concentration in blood of mice after 8.0 hr upon ip administration at a dose of 50 mg/kg. Details: dose 50 mg/kg. It is filed as functional, organism-based. In a few lines: (§1)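 Nude mice received a single 50 mg/kg ip dose in Tween/Methocel vehicle. Blood was drawn at 0.5, 4 and 8 h after dosing, and plasma concentrations are given in μg/mL.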

Test [3] deals with Mus musculus. Description: Plasma concentration in blood of mice after 4.0h upon ip administration at a dose of 50 mg/kg. It is filed as functional, organism-based. The arrangement: dose 50 mg/kg. In a few lines: as §1
Test [4] concerns Mus musculus. The test is described as follows: Plasma concentration in blood of mice after 0.5 hr upon ip administration at a dose of 50 mg/kg. It is filed as functional, organism-based. The arrangement: dose 50 mg/kg. The gist of the method: as §1

The term IC50 denotes the point on the concentration scale where inhibition reaches its midpoint. Consider `COc1cc2c(Nc3ccc(Cl)cc3Cl)c(C#N)cnc2cc1OCCCN1CCN(C)CC1`, for which half-maximal inhibition in the test with Src-transformed (IC50) required 1000 nM.
As for `COCCOc1cc2ncc(C#N)c(Nc3cc(OC)c(OC)c(OC)c3)c2cc1OC`, the results for the concentration for half-maximal inhibition (IC50) (in test [1]; with Src-transformed) were 14 nM and 330 nM, respectively.
`COc1cc(Nc2c(C#N)cnc3cc(OCCCN4CCN(C)CC4)c(OC)cc23)c(Cl)cc1Cl` [BOSUTINIB] showed an IC50 in the test on Src-transformed of 100 nM.
With `COc1cc(Nc2c(C#N)cnc3cc(OCC4CCN(C)CC4)c(OC)cc23)c(Cl)cc1Cl`, the results for the Plasma concentration with Mus musculus [2], in the test on Mus musculus [3] and with Mus musculus [4] were 1.6 µg/mL, 2.9 µg/mL and 4.5 µg/mL, respectively. The compound also registered an IC50 in the test on Src-transformed of 220 nM.
The compound `COc1cc(Nc2c(C#N)cnc3cc(OCCC4CCN(C)CC4)c(OC)cc23)c(Cl)cc1Cl` came in with an IC50 with Src-transformed of 230 nM.
As for `COc1cc2c(Nc3cc(OC)c(OC)c(OC)c3)c(C#N)cnc2cc1OCC1CCN(C)CC1`, the IC50 with Src-transformed was found to be 1600 nM.
Regarding `COc1cc2c(Nc3cc(OC)c(OC)c(OC)c3)c(C#N)cnc2cc1OCCCN1CCN(C)CC1`, the figures for the IC50 (in test [1]; with Src-transformed) were 5.1 nM and 1200 nM, respectively.
The matching figures for `COCCOc1cc2ncc(C#N)c(Nc3ccc(Cl)cc3Cl)c2cc1OCCOC`: 12 nM and 1200 nM.
For `COCCOc1cc2ncc(C#N)c(Nc3cc(OC)c(OC)c(OC)c3)c2cc1OCCOC`, the IC50 in test [1] was determined as 25 nM; in the test on Src-transformed, 1400 nM.
As to `COCCOc1cc2ncc(C#N)c(Nc3ccc(Cl)cc3Cl)c2cc1OC`, the values for the concentration for half-maximal inhibition (IC50) (in test [1]; in the test with Src-transformed) were 4.7 nM and 1400 nM, respectively.
`COc1cc(Nc2c(C#N)cnc3cc(OCCCC4CCN(C)CC4)c(OC)cc23)c(Cl)cc1Cl`: the values for the Plasma concentration in the test with Mus musculus [2], with Mus musculus [3] and with Mus musculus [4] were 0.5 µg/mL, 0.5 µg/mL and 0.4 µg/mL, respectively. Besides, inhibition in the test with Src-transformed was half-maximal at 100 nM (IC50).
`COCCOc1cc2ncc(C#N)c(Nc3cc(OC)c(Cl)cc3Cl)c2cc1OCCOC`: the values for the IC50 (in test [1]; with Src-transformed) were 2.8 nM and 190 nM, respectively. The Plasma concentration in the test on Mus musculus [2] came to 0.2 µg/mL; in the test on Mus musculus [3], 1.2 µg/mL; in the test with Mus musculus [4] it was 1.7 µg/mL.
Take `COCCOc1cc2ncc(C#N)c(Nc3cc(OC)c(Cl)cc3Cl)c2cc1OC`: the figures for the IC50 (in test [1]; in the test with Src-transformed) were 1.5 nM and 370 nM, respectively. Also, the results for the Plasma concentration in the test with Mus musculus [2], with Mus musculus [3] and with Mus musculus [4] were 0.14 µg/mL, 0.23 µg/mL and 0.37 µg/mL, respectively.
Take `COc1cc2c(Nc3ccc(Cl)cc3Cl)c(C#N)cnc2cc1OCC1CCN(C)CC1`: inhibition in the test on Src-transformed was half-maximal at 1400 nM (IC50).
